PubChem BioAssay
The source made the active and inactive calls.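 Rule for the calls, unless noted: active = viability at or below 10% of carrier control in both of two separate runs; inconclusive = viability at or below 10% in only one of the two runs; inactive = the rest.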

Columns and labels:
[1] = reduced viability of SK-BR-3 breast cancer cells – cell-based, 24 h, human, pilot screen (AID 572); conditions: SK-BR-3 viability, CellTiter-Glo luminescence, at 10 µM, stronger effect = lower value;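 note: compound exposure lasted between 18 and 24 h rather than exactly 24 h; 100% = carrier-treated control wells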
[2] = HUVEC growth inhibition – cell-based, human, primary screen (AID 575;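 active = viability at or below 30% in both replicate assays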;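 note: 100% = median of untreated cell wells with 0.1% DMSO on each plate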); conditions: HUVEC proliferation, CellTiter-Glo luminescence, 72 h; at 10 µM; stronger effect = lower value
Procedure, shortened: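 Test system: primary human umbilical vein endothelial cells. Quantity: 1250 cells/well. Compound: single 10 µM dose, 0.1% DMSO, from 5x medium stock. Timing: 72 h treatment at 37 °C. Detection: ATP-based CellTiter-Glo luminescent read. Benchmarks: vehicle and MePR control wells. Format: 384-well plates coated with collagen.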

[3] = H69AR cell proliferation blockers – human, duplicate replicates, primary screen (AID 580;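 active = viability at or under a set limit in both replicates, limit being median viability minus 3 SD, cut at about 48% in these data, passing the limit was not always enough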;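 note: 100% = mean luminescence of untreated wells and 0% = no signal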); conditions: H69AR lung tumor cells viability, ATP luminescence, 72 h; at 10 µM; stronger effect = lower value
[4] = MRP1 drug-resistance reversers in H69AR cells – cell-based, doxorubicin co-treatment, pilot screen (AID 601;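 active = viability loss from added drug above about 55%, and viability with drug at most 40%, in both replicates, limit read from the data, passing the limit was not always enough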); conditions: CellTiter-Glo, 72 h, at 10 µM; for differential viability (reversal): stronger effect = higher value
[5] = yeast transport mutant growth inhibition pilot in 384-well plates, post-Golgi transport modulator project (AID 636; in the data active = inhibition above about 31%); conditions: absorbance 615 nm, about 18 h, stronger effect = higher value
[6] = growth suppression of yeast trafficking mutant, preliminary HTS, modulators of trafficking downstream of Golgi apparatus project, 1536-format plate, OD 615 nm (AID 637; in the data active = inhibition above about 30%); conditions: yeast transport mutant growth, absorbance 615 nm, 18 h; stronger effect = higher value
[7] = H69AR cells + 2 uM doxorubicin, measured here: viability with 2 uM doxorubicin, stronger effect = lower value
[8] = H69AR cells, compound alone cytotoxicity

| Compound | viability [1] | viability [2] | viability [3] | differential viability (reversal) ([4]; H69AR cells + 2 uM doxorubicin) | viability [4, 7] | viability [4, 8] | inhibition [5] | inhibition [6] |
| --- | --- | --- | --- | --- | --- | --- | --- | --- |
| Nn1c(SCC(=O)Nc2ccccc2)nnc1-c1cccnc1 | 78% (inactive) | 96.9% (inactive) | 88.1% (inactive) | 2.29% (inactive) | 85.8% | 88.1% | -8% (inactive) | 3.64% (inactive) |
| O=C(NCCCN1CCN(Cc2ccccc2)CC1)C1CCN(c2nnc(-n3cccc3)s2)CC1 | 118% (inactive) | 97.1% (inactive) | 88.7% (inactive) | 4.26% (inactive) | 84.4% | 88.7% | -4.93% (inactive) | -1.82% (inactive) |
| CCc1ccc2[nH]c(=O)c(C(c3nnnn3CC3CCCO3)N3CCN4CCCC4C3)cc2c1 (configuration not stated) | 100% (inactive) | 109% (inactive) | 105% (inactive) | 14.1% (inactive) | 91.1% | 105% | -3.2% (inactive) | -2.55% (inactive) |
| Cc1sc2nc3n(c(=O)c2c1C)NC(=O)CC3 | 104% (inactive) | 86.3% (inactive) | 94% (inactive) | 5.63% (inactive) | 88.4% | 94% | -4.79% (inactive) | 1.82% (inactive) |
| O=C(Nc1cnn(Cc2ccc(F)cc2)c1)c1cnccn1 | 117% (inactive) | 85.2% (inactive) | 98.8% (inactive) | 1.69% (inactive) | 97.1% | 98.8% | -2.34% (inactive) | 3.93% (inactive) |
| Cn1nc(CC(=O)Nc2ccc(N3CCN(C(=O)OC(C)(C)C)CC3)cc2)c2ccccc2c1=O | 84% (inactive) | 9.25% (active) | 1.72% (active) | -3.22% (inactive) | 4.94% | 1.72% | -1.82% (inactive) | -4.26% (inactive) |
| CCOC(=O)C1(c2ccccc2)NC(c2ccc(N(C)C)cc2)C2C(=O)N(C)C(=O)C21 (configuration not stated) | 82% (inactive) | 104% (inactive) | 94.4% (inactive) | 29.2% (inactive) | 65.2% | 94.4% | -8.11% (inactive) | -6.73% (inactive) |
| Cc1cccc(N(C)C(=S)Oc2ccc3ccccc3c2)c1 | 89% (inactive) | 109% (inactive) | 97.1% (inactive) | 13% (inactive) | 84.1% | 97.1% | 0.26% (inactive) | 1.83% (inactive) |
| CC1(C)CC(=O)C(CC(=O)NC(=O)NCc2ccccc2)=C(O)C1 | 114% (inactive) | 81.9% (inactive) | 105% (inactive) | 9.89% (inactive) | 94.7% | 105% | -4.52% (inactive) | -10% (inactive) |
| Cc1cc(Nc2ccccc2)n(-c2ccccc2)n1 | 123% (inactive) | 94.3% (inactive) | 101% (inactive) | 5.72% (inactive) | 95.6% | 101% | -1.1% (inactive) | -6.61% (inactive) |
| CN(CC(=O)Nc1cccnc1)S(=O)(=O)c1cc(Cl)ccc1Cl | 104% (inactive) | 105% (inactive) | 91.7% (inactive) | -7.51% (inactive) | 99.2% | 91.7% | -0.14% (inactive) | 6.73% (inactive) |
| CCSc1nc(N)c(C#N)c(-c2ccccc2Cl)c1C#N | 105% (inactive) | 96.1% (inactive) | 75.9% (inactive) | -3% (inactive) | 78.9% | 75.9% | 0.14% (inactive) | 0% (inactive) |
| CCN=C1SC(CC(=O)Nc2ccccc2OCC)C(=O)N1CC (configuration not stated) | 96% (inactive) | 94.3% (inactive) | 94.5% (inactive) | 8.11% (inactive) | 86.4% | 94.5% | -2.05% (inactive) | -2.74% (inactive) |
| O=C(NCc1cccnc1)/C(=N\O)c1ccccc1 | 73% (inactive) | 111% (inactive) | 98.8% (inactive) | 13.2% (inactive) | 85.6% | 98.8% | -6.08% (inactive) | -3.82% (inactive) |
| COc1ccccc1N1CCN(C(CNS(=O)(=O)c2cc(F)ccc2F)c2cccnc2)CC1 (configuration not stated) | 95% (inactive) | 110% (inactive) | 92.8% (inactive) | 2.69% (inactive) | 90.2% | 92.8% | -2.97% (inactive) | 4% (inactive) |
| Cc1cn(C2CC3OCC3O2)c(=O)[nH]c1=O (configuration not stated) | 101% (inactive) | 110% (inactive) | 94.2% (inactive) | -4.39% (inactive) | 98.5% | 94.2% | -7.12% (inactive) | -16.2% (inactive) |
| COc1ccccc1-n1nnnc1SCc1cc2c(cc1Br)OCO2 | 65% (inactive) | 86.1% (inactive) | 72.2% (inactive) | -4.98% (inactive) | 77.2% | 72.2% | -6.16% (inactive) | 4.18% (inactive) |

| Compound | viability [1] | viability [2] | viability [3] | differential viability (reversal) ([4]; H69AR cells + 2 uM doxorubicin) | viability [4, 7] | viability [4, 8] | inhibition [5] | inhibition [6] |
| --- | --- | --- | --- | --- | --- | --- | --- | --- |
| CCN1C(=O)/C(=C/N(C)c2ccccc2)OC1=S | 97% (inactive) | 91.5% (inactive) | 93.7% (inactive) | -0.96% (inactive) | 94.7% | 93.7% | -2.6% (inactive) | 8.18% (inactive) |
| Cc1nc(NC(=O)c2ccccc2)sc1-c1csc(NCc2ccco2)n1 | 82% (inactive) | 89% (inactive) | 20.2% (active) | -42.5% (inactive) | 62.7% | 20.2% | 34.6% (active) | 9.27% (inactive) |
| COc1ccc(NC(=O)CCc2ccccc2)cc1NC(=O)c1ccco1 | 64% (inactive) | 58.4% (inactive) | 56.6% (inactive) | -20.6% (inactive) | 77.2% | 56.6% | -7.12% (inactive) | 9.68% (inactive) |
| CCOC(=O)c1ccc(NC(=O)CCc2nc(-c3ccc(C)cc3)no2)cc1 | 85% (inactive) | 38% (inactive) | 94.3% (inactive) | 5.47% (inactive) | 88.8% | 94.3% | -3.29% (inactive) | 3.93% (inactive) |
| CCSCc1nnc(SCC(=O)Nc2cccc(SC)c2)n1C | 66% (inactive) | 84.3% (inactive) | 90.3% (inactive) | -14.9% (inactive) | 105% | 90.3% | -6.58% (inactive) | -0.18% (inactive) |
| CN1[C@@H](CC(=O)c2ccccc2)CCC[C@H]1C[C@H](O)c1ccccc1 | 63% (inactive) | 81.4% (inactive) | 84.1% (inactive) | -4.62% (inactive) | 88.7% | 84.1% | 1.95% (inactive) | 0.67% (inactive) |
| CCCCOc1ccc(C(=O)Nc2ccc(N3CCN(C(C)=O)CC3)cc2)cc1 | 81% (inactive) | 88.8% (inactive) | 94.4% (inactive) | -11.3% (inactive) | 106% | 94.4% | -1.78% (inactive) | 0.91% (inactive) |
| COC(=O)c1ccccc1NC(=O)C12CCC(C)(C(=O)O1)C2(C)C (configuration not stated) | 84% (inactive) | 87.6% (inactive) | 90.5% (inactive) | 13.7% (inactive) | 76.8% | 90.5% | -6.58% (inactive) | 0% (inactive) |
| COCCn1nnnc1C(c1ccccc1OC)N1CCc2ccccc2C1 (configuration not stated) | 119% (inactive) | 103% (inactive) | 82.1% (inactive) | -6.74% (inactive) | 88.8% | 82.1% | -8.24% (inactive) | -6.36% (inactive) |
| Cc1nc2ccc(S(=O)(=O)NCC(=O)N(C)Cc3ccco3)cc2s1 | 109% (inactive) | 95.6% (inactive) | 91.6% (inactive) | 9.31% (inactive) | 82.3% | 91.6% | -0.91% (inactive) | 3.93% (inactive) |
| COCC(=O)Nc1cc(OC)ccc1OC | 83% (inactive) | 89% (inactive) | 102% (inactive) | 5.8% (inactive) | 96.1% | 102% | -2.86% (inactive) | 0.66% (inactive) |
| CCOC(=O)CC(=O)CSc1nc(-c2cccnc2)ccc1C#N | 118% (inactive) | 98.6% (inactive) | 68.4% (inactive) | -24% (inactive) | 92.4% | 68.4% | -3.97% (inactive) | 0% (inactive) |
| CCn1c(SCC(=O)c2ccc(C)cc2)nnc1-c1ccoc1C | 89% (inactive) | 114% (inactive) | 108% (inactive) | 8.75% (inactive) | 99.2% | 108% | -5.14% (inactive) | 0.36% (inactive) |
| Cc1cc(NS(=O)(=O)Cc2ccccc2)cc(C)c1OCC(=O)N1CCOCC1 | 95% (inactive) | 92.1% (inactive) | 94.6% (inactive) | 20.2% (inactive) | 74.4% | 94.6% | -0.52% (inactive) | 0% (inactive) |
| CC(=O)N1CCc2cc(S(=O)(=O)NCCC(=O)NC3CCCc4ccccc43)ccc21 (configuration not stated) | 113% (inactive) | 112% (inactive) | 88.9% (inactive) | -1.16% (inactive) | 90% | 88.9% | -4% (inactive) | -3.27% (inactive) |
| Cc1csc(NC(=O)CCn2c(=O)oc3ccccc32)n1 | 91% (inactive) | 98.8% (inactive) | 94.4% (inactive) | 9.97% (inactive) | 84.5% | 94.4% | -5.95% (inactive) | 1.45% (inactive) |
| COc1ccc(OCCN2C(=O)NC(C)(c3ccc(C)cc3)C2=O)cc1 (configuration not stated) | 119% (inactive) | 101% (inactive) | 91.1% (inactive) | -3.77% (inactive) | 94.9% | 91.1% | 3.15% (inactive) | -4.03% (inactive) |
